The values below come from ChEMBL document CHEMBL3414428, “Bond-based bilinear indices for computational discovery of novel trypanosomicidal drug-like compounds through virtual screening” (Eur J Med Chem, 2015).

Data set [1] can be described thus: Selectivity ratio of IC50 for mouse J774 cells to IC50 for epimastigote stage of Trypanosoma cruzi CL-B5. The format is ADME, cell-based. The conditions noted are these: J774 cells versus Trypanosoma cruzi CL-B5 epimastigotes, read-out: Ratio IC50.
Data set [2] has as its system J774. The data set is described as follows: Cytotoxicity against mouse J774 cells assessed as cell viability after 48 hrs by resazurin assay. The format is cell-based. The conditions noted are these: J774, 48 h. A digest of the protocol:
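J774 macrophages grown in RPMI 1640 with 10% heat-inactivated FBS, penicillin and streptomycin at 37 °C, 5% CO2, and harvested pre-confluence with trypsin. Seeded at 5x10^4 cells/well and left to attach 24 h. Exposed to a range of drug concentrations for 48 h. Resazurin solution (2 mM stock, in PBS pH 7) added for 3 h. Absorbance read at 490 and 595 nm with background subtracted. Triplicates; %C and IC50 calculated.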

For data set [3], the system named is Trypanosoma cruzi. As to the kind of experiment: Trypanosomicidal activity against epimastigote stage of Trypanosoma cruzi CL-B5 after 72 hrs by beta-galactosidase reporter gene assay. The format is functional, organism-based. The conditions noted are these: CL-B5, 72 h. The gist of the method: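 Epimastigotes from cultures not yet in stationary phase, seeded at 2 x 10^5/mL with drugs at 28 °C for 72 h. CPRG then added (200 µM final) for 6 h at 37 °C and absorbance read at 595 nm. Each concentration tested in triplicate, two independent experiments; IC50 and AE% calculated.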

pIC50: −log10 of the molar value. Where only a bound is given, the exact number is not on record here.

Take `Oc1ccc(CCc2ccccc2)cc1`: the selectivity ratio in data set [1] is 3.3. For the same compound, the pIC50 was 3.39 in data set [2] and 3.91 in data set [3].

As to `COc1ccc(OC)c(CCc2ccccc2)c1`, the selectivity ratio in data set [1] came to 5.5. For the same compound, the pIC50 in data set [2] was less than 3.59; in data set [3], 4.33.

Take `COc1ccc(OC)c(C(=O)O)c1`: the pIC50 in data set [2] and in data set [3] was less than 3.59 throughout.

Consider `COc1ccc(OC)c(CO)c1`, for which the pIC50 in data set [2] and in data set [3] was less than 3.59 throughout.

On to `C=Cc1cc(OC)ccc1OC`, for which the pIC50 in data set [2] and in data set [3] was less than 3.59 each time.

For the compound `O=C(O)c1cc(O)ccc1O` [GENTISIC ACID], the pIC50 in data set [2] and in data set [3] was less than 3.59 throughout.

Regarding `Oc1ccc(O)cc1` [HYDROQUINONE], the selectivity ratio in data set [1] stood at 6.3. Further, the pIC50 in data set [2] is 3.91; in data set [3], 4.71.

On to `Oc1ccc(CCc2cccc(O)c2)cc1` [LUNULARIN], for which the selectivity ratio in data set [1] was found to be 3.4. Besides, the negative logarithm of the IC50 (pIC50) in data set [2] was less than 3.29; in data set [3] it was 3.82.

Take `COC(=O)c1cc(O)ccc1O` [METHYL 2,5-DIHYDROXYBENZOATE]: in data set [1], the selectivity ratio was determined as 2.6. Moreover, the pIC50 in data set [2] is less than 3.59; in data set [3], 4.01.

In the case of `COC(=O)c1cc(O)cc(O)c1` [METHYL 3,5-DIHYDROXYBENZOATE], the pIC50 in data set [2] and in data set [3] was less than 3.59 throughout.
